The species entered for assay [1] is Homo sapiens. Kind of assay: Selectivity ratio of Ki for mu opioid receptor (unknown origin) to ratio of Ki for kappa opioid receptor (unknown origin).
The species entered for assay [2] is Homo sapiens. The assay is described as follows: Selectivity ratio of Ki for delta opioid receptor (unknown origin) to ratio of Ki for kappa opioid receptor (unknown origin).
The target in assay [3] is Delta-type opioid receptor (Homo sapiens, UniProt P41143). Kind of assay: Displacement of [3H]DADLE from delta opioid receptor (unknown origin) expressed in HEK293T cells after 1.5 hrs by radioligand binding assay. The class given is cell-based, HEK-293T. (Loss of bound radioactivity is the signal in a displacement assay; it reports binding, not function.)
Assay [4] addresses T1, Kappa-type opioid receptor (Homo sapiens, UniProt P41145). The assay is described as follows: Displacement of [3H]U69593 from kappa opioid receptor (unknown origin) expressed in HEK293T cells after 1.5 hrs by radioligand binding assay. The class given is cell-based, HEK-293T. Put shortly: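 HEK293T cells stably expressing KOR were hypotonically lysed in 50 mM Tris-HCl, 10 mM MgCl2, 0.1 mM EDTA, pH 7.4, and membranes were pelleted. Samples were filtered onto PEI-soaked GF/A filters and scintillation counted. Ki came from a one-site competition fit.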

Another assay deals with Mu-type opioid receptor (Homo sapiens, UniProt P35372). Kind of assay: Displacement of [3H]DAMGO from mu opioid receptor (unknown origin) expressed in HEK293T cells after 1.5 hrs by radioligand binding assay. The class given is cell-based, HEK-293T.
The target in assay [5] is T1, Kappa-type opioid receptor. The assay is described as follows: Inhibition of human kappa opioid receptor expressed in HEK293T cells assessed as inhibition of cAMP production after 30 mins. The class given is functional, cell-based, HEK-293T.

Bounds are passed on as bounds.

Broadly, the Ki is a measure of affinity in units of concentration, obtained from inhibition or displacement. A lower Ki goes with a stronger hold on the target. As usually defined, the EC50 is the concentration needed to bring the measured effect to its halfway point.

T1 sequence (P41145 whole entry): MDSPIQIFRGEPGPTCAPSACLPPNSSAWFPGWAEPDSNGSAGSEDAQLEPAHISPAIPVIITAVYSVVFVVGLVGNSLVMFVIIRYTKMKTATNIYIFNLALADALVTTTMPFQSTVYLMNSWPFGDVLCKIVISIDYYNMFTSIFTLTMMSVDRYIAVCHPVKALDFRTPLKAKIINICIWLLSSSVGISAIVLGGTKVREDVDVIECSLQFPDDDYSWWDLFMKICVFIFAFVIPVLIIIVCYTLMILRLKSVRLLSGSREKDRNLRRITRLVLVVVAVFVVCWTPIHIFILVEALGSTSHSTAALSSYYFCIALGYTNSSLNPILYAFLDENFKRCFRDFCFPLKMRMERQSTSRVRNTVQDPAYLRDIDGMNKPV
Sequence of Delta-type opioid receptor (P41143 whole entry): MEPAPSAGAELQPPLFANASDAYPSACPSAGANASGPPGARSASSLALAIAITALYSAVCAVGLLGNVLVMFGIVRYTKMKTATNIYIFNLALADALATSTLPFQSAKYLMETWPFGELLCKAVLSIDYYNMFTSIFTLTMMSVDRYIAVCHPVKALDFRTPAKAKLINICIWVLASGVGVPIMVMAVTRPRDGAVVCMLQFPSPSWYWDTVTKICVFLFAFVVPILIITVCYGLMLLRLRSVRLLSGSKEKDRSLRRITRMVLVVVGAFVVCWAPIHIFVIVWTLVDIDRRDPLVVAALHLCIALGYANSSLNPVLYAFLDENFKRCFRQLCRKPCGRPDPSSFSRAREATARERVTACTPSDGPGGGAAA
Sequence of Mu-type opioid receptor (P35372 whole entry): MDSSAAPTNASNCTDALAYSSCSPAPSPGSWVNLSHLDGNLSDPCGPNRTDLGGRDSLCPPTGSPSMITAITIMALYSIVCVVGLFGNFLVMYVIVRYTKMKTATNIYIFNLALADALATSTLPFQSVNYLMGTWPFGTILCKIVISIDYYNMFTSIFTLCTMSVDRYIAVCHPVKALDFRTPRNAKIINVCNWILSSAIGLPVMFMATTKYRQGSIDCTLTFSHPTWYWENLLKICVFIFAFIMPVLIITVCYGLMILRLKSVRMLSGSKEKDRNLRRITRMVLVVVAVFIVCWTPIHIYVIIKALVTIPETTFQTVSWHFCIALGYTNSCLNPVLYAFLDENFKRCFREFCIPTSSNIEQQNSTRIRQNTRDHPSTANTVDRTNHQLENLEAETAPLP

With `COC(=O)[C@@H]1C[C@H](OC(=O)/C=C/c2ccsc2)C(=O)[C@H]2[C@@]1(C)CC[C@H]1C(=O)O[C@H](c3ccoc3)C[C@]21C`, the Ratio Ki in the assay filed under Homo sapiens [1] is 0.06; in the assay listed under Homo sapiens [2], 0.75. Moreover, the Ki in assay [3] was 228 nM; in assay [4], 304 nM; on Mu-type opioid receptor, 18 nM. In assay [5], the EC50 was 582 nM.
Turning to `COC(=O)[C@@H]1C[C@H](OC(=O)C=C(C)C)C(=O)[C@H]2[C@@]1(C)CC[C@H]1C(=O)O[C@H](c3ccoc3)C[C@]21C`, the values for the Ratio Ki in the assay listed under Homo sapiens [1] and in the assay listed under Homo sapiens [2] were 0.73 and 6.8, respectively. The results for the Ki (in assay [3]; in assay [4]; at Mu-type opioid receptor) were 2630 nM, 385 nM and 284 nM, respectively. Also, the EC50 in assay [5] came out at 698 nM.
As for `COC(=O)[C@@H]1C[C@H](OC(=O)/C=C/c2ccc(OC)cc2)C(=O)[C@H]2[C@@]1(C)CC[C@H]1C(=O)O[C@H](c3ccoc3)C[C@]21C`, the Ki in assay [3] was greater than 10000 nM; in assay [4] it was 135 nM; on Mu-type opioid receptor it was greater than 10000 nM. Also, the EC50 in assay [5] is 21 nM.
As for `C/C=C(\C)C(=O)O[C@H]1C[C@@H](C(=O)OC)[C@]2(C)CC[C@H]3C(=O)O[C@H](c4ccoc4)C[C@]3(C)[C@H]2C1=O`, the Ki in assay [3] is greater than 10000 nM; in assay [4] it was 153 nM; on Mu-type opioid receptor, greater than 10000 nM. For the same molecule, in assay [5], the EC50 is 477 nM.
On to `C=CC(C)C(=O)O[C@H]1C[C@@H](C(=O)OC)[C@]2(C)CC[C@H]3C(=O)O[C@H](c4ccoc4)C[C@]3(C)[C@H]2C1=O` (some centres undefined), for which the Ratio Ki stood at 15 in the assay listed under Homo sapiens [1] and 105 in the assay listed under Homo sapiens [2]. Moreover, the values for the Ki (in assay [3]; in assay [4]; on Mu-type opioid receptor) were 3030 nM, 28.8 nM and 439 nM, respectively. Moreover, the EC50 in assay [5] is 37 nM.
For the molecule `COC(=O)[C@@H]1C[C@H](OC(=O)/C=C/c2cc(OC)ccc2OC)C(=O)[C@H]2[C@@]1(C)CC[C@H]1C(=O)O[C@H](c3ccoc3)C[C@]21C`, the inhibitory constant (Ki) in assay [3] is greater than 10000 nM; in assay [4] it was 581 nM; at Mu-type opioid receptor, greater than 10000 nM. In assay [5], the half-maximal effective concentration (EC50) stood at 38 nM.
Turning to `COC(=O)[C@@H]1C[C@H](OC(=O)/C=C/c2cc(C(F)(F)F)ccc2C(F)(F)F)C(=O)[C@H]2[C@@]1(C)CC[C@H]1C(=O)O[C@H](c3ccoc3)C[C@]21C`, the inhibitory constant (Ki) is 5870 nM in assay [3], greater than 10000 nM in assay [4] and greater than 10000 nM on Mu-type opioid receptor. Besides, the EC50 in assay [5] was determined as 1210 nM.
Take `C=C(C)CC(=O)O[C@H]1C[C@@H](C(=O)OC)[C@]2(C)CC[C@H]3C(=O)O[C@H](c4ccoc4)C[C@]3(C)[C@H]2C1=O`: the Ratio Ki in the assay filed under Homo sapiens [1] came to 60. The Ki in assay [3] is greater than 10000 nM; in assay [4], 6 nM; on Mu-type opioid receptor it was 362 nM. In addition, in assay [5], the half-maximal effective concentration (EC50) turned out to be 25 nM.
With `COC(=O)[C@@H]1C[C@H](OC(=O)/C=C/c2ccc(OC)cc2OC)C(=O)[C@H]2[C@@]1(C)CC[C@H]1C(=O)O[C@H](c3ccoc3)C[C@]21C`, the figures for the Ki (in assay [3]; in assay [4]; at Mu-type opioid receptor) were greater than 10000 nM, 162 nM and greater than 10000 nM, respectively. In assay [5], the EC50 was determined as 27 nM.
`C=CCC(=O)O[C@H]1C[C@@H](C(=O)OC)[C@]2(C)CC[C@H]3C(=O)O[C@H](c4ccoc4)C[C@]3(C)[C@H]2C1=O` came in with a Ki in assay [3] of 3260 nM.
Regarding `COC(=O)[C@@H]1C[C@H](OC(=O)/C=C/c2ccccc2)C(=O)[C@H]2[C@@]1(C)CC[C@H]1C(=O)O[C@H](c3ccoc3)C[C@]21C`, the Ratio Ki in the assay filed under Homo sapiens [1] came out at 5.4; in the assay listed under Homo sapiens [2], 73. The inhibition constant (Ki) in assay [3] turned out to be 700 nM; in assay [4], 9.6 nM; at Mu-type opioid receptor, 52 nM. The EC50 in assay [5] was 7 nM.
Take `COC(=O)[C@@H]1C[C@H](OC(=O)/C=C/c2cc(OC)c(OC)c(OC)c2)C(=O)[C@H]2[C@@]1(C)CC[C@H]1C(=O)O[C@H](c3ccoc3)C[C@]21C`: the inhibition constant (Ki) (in assay [3]; in assay [4]; on Mu-type opioid receptor) was greater than 10000 nM each time. In addition, the EC50 in assay [5] was 1800 nM.
Regarding `COC(=O)[C@@H]1C[C@H](OC(=O)/C=C/c2ccccc2OC)C(=O)[C@H]2[C@@]1(C)CC[C@H]1C(=O)O[C@H](c3ccoc3)C[C@]21C`, the results for the Ki (in assay [3]; in assay [4]; at Mu-type opioid receptor) were greater than 10000 nM, 64.9 nM and greater than 10000 nM, respectively. The half-maximal effective concentration (EC50) in assay [5] amounted to 10 nM.
`C/C=C/C(=O)O[C@H]1C[C@@H](C(=O)OC)[C@]2(C)CC[C@H]3C(=O)O[C@H](c4ccoc4)C[C@]3(C)[C@H]2C1=O`: the Ratio Ki in the assay listed under Homo sapiens [1] amounted to 21. The Ki was greater than 10000 nM in assay [3], 25.3 nM in assay [4] and 540 nM on Mu-type opioid receptor. In assay [5], the half-maximal effective concentration (EC50) was 11 nM.
In the case of `COC(=O)[C@@H]1C[C@H](OC(=O)/C=C/c2ccccc2C(F)(F)F)C(=O)[C@H]2[C@@]1(C)CC[C@H]1C(=O)O[C@H](c3ccoc3)C[C@]21C`, the figures for the inhibition constant Ki (in assay [3]; in assay [4]; on Mu-type opioid receptor) were greater than 10000 nM, 130 nM and greater than 10000 nM, respectively. In addition, the EC50 in assay [5] worked out at 20 nM.
`COC(=O)[C@@H]1C[C@H](OC(=O)/C=C/c2ccc3c(c2)OCO3)C(=O)[C@H]2[C@@]1(C)CC[C@H]1C(=O)O[C@H](c3ccoc3)C[C@]21C`: the Ratio Ki in the assay filed under Homo sapiens [1] worked out at 8.7. Moreover, the figures for the inhibition constant Ki (in assay [3]; in assay [4]; on Mu-type opioid receptor) were greater than 10000 nM, 323 nM and 2820 nM, respectively. Also, in assay [5], the 50% effective concentration (EC50) stood at 50 nM.
Consider `C=CC(=O)O[C@H]1C[C@@H](C(=O)OC)[C@]2(C)CC[C@H]3C(=O)O[C@H](c4ccoc4)C[C@]3(C)[C@H]2C1=O`, for which, in the assay listed under Homo sapiens [1], the Ratio Ki was 54. For the same molecule, the Ki in assay [3] is greater than 10000 nM; in assay [4], 18.1 nM; on Mu-type opioid receptor, 979 nM. In assay [5], the EC50 was found to be 137 nM.
With `COC(=O)[C@@H]1C[C@H](OC(=O)/C=C/c2ccc(C(F)(F)F)cc2)C(=O)[C@H]2[C@@]1(C)CC[C@H]1C(=O)O[C@H](c3ccoc3)C[C@]21C`, the Ratio Ki in the assay listed under Homo sapiens [1] and in the assay listed under Homo sapiens [2] was 1 each time. Further, the inhibitory constant (Ki) (in assay [3]; in assay [4]; at Mu-type opioid receptor) was greater than 10000 nM each time. The EC50 in assay [5] came out at 642 nM.
`COC(=O)[C@@H]1C[C@H](OC(=O)/C=C/c2ccc([N+](=O)[O-])cc2)C(=O)[C@H]2[C@@]1(C)CC[C@H]1C(=O)O[C@H](c3ccoc3)C[C@]21C`: the Ki in assay [3] was greater than 10000 nM; in assay [4], 281 nM; on Mu-type opioid receptor it was greater than 10000 nM. The EC50 in assay [5] was found to be 32 nM.
In the case of `COC(=O)[C@@H]1C[C@H](OC(=O)/C=C/c2cccnc2)C(=O)[C@H]2[C@@]1(C)CC[C@H]1C(=O)O[C@H](c3ccoc3)C[C@]21C`, the Ki in assay [3] is 4890 nM; in assay [4], greater than 10000 nM; on Mu-type opioid receptor it was 334 nM. In addition, in assay [5], the concentration for a half-maximal effect (EC50) turned out to be 1760 nM.
As to `COC(=O)[C@@H]1C[C@H](OC(=O)/C=C/c2ccccc2[N+](=O)[O-])C(=O)[C@H]2[C@@]1(C)CC[C@H]1C(=O)O[C@H](c3ccoc3)C[C@]21C`, the inhibitory constant (Ki) in assay [3] was greater than 10000 nM; in assay [4] it was 148 nM; on Mu-type opioid receptor, greater than 10000 nM. Besides, in assay [5], the EC50 was 33 nM.
`C=C(C)C(=O)O[C@H]1C[C@@H](C(=O)OC)[C@]2(C)CC[C@H]3C(=O)O[C@H](c4ccoc4)C[C@]3(C)[C@H]2C1=O`: in the assay listed under Homo sapiens [2], the Ratio Ki was found to be 221. In addition, the Ki in assay [3] was 7820 nM; in assay [4] it was 34 nM; on Mu-type opioid receptor, greater than 10000 nM.

For the origin of these results see ChEMBL document CHEMBL3351980, “Michael acceptor approach to the design of new salvinorin A-based high affinity ligands for the kappa-opioid receptor” (Eur J Med Chem, 2014).
